Experimental data of several laboratories.
Lines come from different studies, so protocols differ.
Target: Homeodomain-interacting protein kinase 1 (HIPK1, Homo sapiens, UniProt Q86Z02)

Structure (SMILES) | test | conditions | quantity | value
O=C(O)c1ccc2c(c1)nc(Nc1ccccc1)c1ccncc12 | enzyme activity, inhibitor, radiometric | 1 µM | remaining activity | 30%
FC(F)(F)Oc1cccc(-c2cnc3ccc(-c4ccncc4)nn23)c1 | enzyme activity, inhibitor, radiometric | 1 µM | activity vs control | 29%
CN([C@@H]1CCc2c(CC(=O)O)c3cc(S(C)(=O)=O)ccc3n2C1)S(=O)(=O)c1ccc(F)cc1 | cell-free assay, competition with immobilised ligand | 1 µM | remaining binding | 77%
COc1cc2c(N3CCN(C(=O)Nc4ccc(OC(C)C)cc4)CC3)ncnc2cc1OCCCN1CCCCC1 | cell-free assay | 0.5 µM | remaining signal | 98.9%
O=C(O)c1ccc2c(c1)nc(NCCc1ccccc1)c1ncncc12 | enzyme activity, inhibitor, radiometric | 1 µM | remaining activity | 18%
Cc1ccc(C(=O)NCc2ccsc2)cc1C#Cc1cn(C(C)C)c2ncnc(N)c12 | enzyme activity, inhibitor | 1 µM | activity vs control | 106%
O=C(O)c1ccc2c(c1)nc(NCCc1cccc(F)c1)c1ccncc12 | enzyme activity, inhibitor, radiometric | 1 µM | remaining activity | 13%
Cc1ccc(Nc2nccc(N(C)c3ccc4c(C)n(C)nc4c3)n2)cc1S(N)(=O)=O | enzyme activity, inhibitor | 0.3 µM | inhibition | 11%
Cc1sc(C(=O)NC2COC2)cc1-n1cc(NC(=O)Nc2c(F)cccc2Cl)cn1 | enzyme activity, inhibitor | 10 µM | remaining activity | 116%
COc1cc(/C=C/C(=O)CC(=O)/C=C/c2ccc(O)c(OC)c2)ccc1O | enzyme activity, inhibitor | 1 µM | activity vs control | 44%
COc1cc2ncnc(Nc3ccc(F)c(Cl)c3)c2cc1OCCCN1CCOCC1 | cell-free assay | 0.5 µM | remaining signal | 97.6%
CNC(=O)c1cc(Oc2ccc(NC(=O)Nc3ccc(Cl)c(C(F)(F)F)c3)cc2)ccn1 | enzyme activity, inhibitor | 10 µM | inhibition | 61%
O=C(O)c1ccc2c(c1)nc(NCCc1ccccc1)c1ccncc12 | enzyme activity, inhibitor, radiometric | 1 µM | remaining activity | 12%
Cc1nccc(COC(=O)N2C[C@@H]3[C@@H](CNC(=O)c4ccc5[nH]nnc5c4)[C@@H]3C2)n1 | cell-free assay, competition with immobilised ligand | 1 µM | remaining binding | 82%
O=C(O)c1ccc2c(c1)nc(Nc1ccc3ccccc3c1)c1ncncc12 | enzyme activity, inhibitor, radiometric | 1 µM | remaining activity | 1%
CC(=O)c1c(NS(C)(=O)=O)c2cc(-c3ccc(Cl)cc3)c(-c3ccc(Cl)cc3Cl)nc2n(C)c1=O | cell-free assay, competition with immobilised ligand | 1 µM | remaining binding | 96%
FC(F)c1nc2ccccc2n1-c1nc(N2CCOCC2)nc(N2CCOCC2)n1 | enzyme activity, inhibitor | 10 µM | remaining activity | 100%
CCC(=O)N[C@H]1CC[C@@H](C(=O)N(C)c2ccc(-c3nc4ccccc4o3)cc2)C1 | cell-free assay, competition with immobilised ligand | 1 µM | remaining binding | 80%
O=C(O)c1ccc2c(c1)nc(Nc1cccc(F)c1)c1ncncc12 | enzyme activity, inhibitor, radiometric | 1 µM | remaining activity | 3%
COc1cc2ncnc(Nc3ccc(Oc4ccccc4)c(C)c3C)c2cc1OC | enzyme activity, inhibitor | 1 µM | inhibition | 3%
Cn1cc(Cl)c2c(Oc3c(F)cc(Nc4cc(Cl)nc(N)n4)cc3F)ccnc21 | cell-free assay, competition with immobilised ligand | 0.1 µM | remaining binding | 100%
O=C(O)c1ccc2c(c1)nc(NCc1ccccc1)c1ccncc12 | enzyme activity, inhibitor, radiometric | 1 µM | remaining activity | 76%
CC1=C(C#N)C(c2ccc3c(c2)c(NC(=O)c2ccccc2C)nn3C)C(C#N)=C(C)N1 | cell-free assay, competition with immobilised ligand | 1 µM | remaining binding | 71%
CC/C(=N\NC(=O)NCc1cccc(O)c1)c1ccc(O)c(C)c1O | enzyme activity, inhibitor | 0.1 µM | inhibition | 6.3%
CCN(CC)CCNC(=O)c1c(C)[nH]c(/C=C2\C(=O)Nc3ccc(F)cc32)c1C | enzyme activity, inhibitor | 10 µM | inhibition | 59%
C[C@H](c1ccc(F)cc1)N(Cc1cccc(C(=O)O)c1)C(=O)c1cnc2ccccc2c1 | cell-free assay, competition with immobilised ligand | 1 µM | remaining binding | 100%
Cc1ccc(NC(=O)c2ccc(C)c(C(F)(F)F)c2)cc1C#Cc1nn(C2CCC(O)CC2)c2ncnc(N)c12 (stereo not drawn) | cell-free assay | 10 µM | remaining signal | 107%
CN1CC(Oc2cnc(C#N)cc2-c2ccn3nc(NC(=O)C4CC4)cc3c2)C1 | enzyme activity, inhibitor | 1 µM | inhibition | -3%
CO[C@@H](C)c1c(Nc2ccc([C@@H](N(C)C(=O)C3CCS(=O)(=O)CC3)C(F)(F)F)cc2)cnc2cc(Cl)nn12 | cell-free assay, competition with immobilised ligand | 1 µM | remaining binding | 56%
O=C(O)c1ccc2c(c1)nc(Nc1ccc(F)c(Cl)c1)c1ccncc12 | enzyme activity, inhibitor, radiometric | 1 µM | remaining activity | 8%
